HCV core dimer: blocks dimerization of HCV core protein; TR-FRET GST/Flag-core106 dimerization, 1536-well; inhibition, % at 5 µM; 300,000 tested, 0.33% active; AID 1899;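 active = inhibition above the mean of all tested compounds plus 3 SD, set per screening campaign, cut at about 45% in these data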
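Assay system: Tagged HCV core106 pair (GST and Flag) | Buffer or medium: KF-containing HEPES buffer, pH 7.45, DTT, CHAPS, BSA | Also added: Eu donor and XL665 acceptor anti-tag antibodies | Dosing: One concentration, 5 µM, in 0.5% DMSO | Timing: 4 h at 22.5 °C | Technique: TR-FRET 671 and 617 nm emission | Repeats: Singlicate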
NS3 helicase inh: HCV NS3 helicase inhibition; NS3 helicase DNA unwinding, Cy5 molecular beacon fluorescence; inhibition, % at 10.9 µM; AID 1800; 290,000 tested, 0.56% active;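 active = inhibition above the mean of all tested compounds plus 3 SD, set per campaign, cut at about 35% in these data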;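 note: 0% = DMSO wells and 100% = thioflavine S control wells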
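Material: hepatitis C virus NS3 helicase domain fragment enzyme; measured by: Cy5 fluorescence, 0 and 60 min reads; control set: DMSO and thioflavine S; incubation: 60 min unwinding reaction at 25 °C after ATP addition; read-out basis: % inhibition from 60/0 min fluorescence ratio, DMSO 0%, thioflavine S 100%; repeats: singlicate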
EBNA-1 inhibitor: blocks EBNA-1 binding to DNA; inhibition, % at 14.8 µM; EBNA-1 DNA binding, fluorescence polarization; 300,000 tested, 0.34% active; in the data active = inhibition above about 28%
ZTA counter: blocks Epstein-Barr virus ZTA, an EBNA-1 counter-screen; ZTA-DNA binding, fluorescence polarization; inhibition, % at 11 µM; P03206; 320,000 tested, 0.15% active; in the data active = inhibition above about 33%
Target sequence (P03206 whole entry, looked up): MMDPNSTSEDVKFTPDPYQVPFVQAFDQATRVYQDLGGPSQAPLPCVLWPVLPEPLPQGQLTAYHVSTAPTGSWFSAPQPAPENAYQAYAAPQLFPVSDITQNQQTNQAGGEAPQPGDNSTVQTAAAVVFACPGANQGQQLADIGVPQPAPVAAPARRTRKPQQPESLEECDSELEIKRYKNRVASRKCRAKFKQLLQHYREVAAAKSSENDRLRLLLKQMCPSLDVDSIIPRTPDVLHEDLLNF
PfM18AAP inh: PfM18AAP enzyme inhibition; 290,000 tested, 1.2% active; inhibition, % at 7.35 µM; recombinant PfM18AAP, H-Glu-NHMec fluorogenic cleavage; AID 1822;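 active = inhibition above the campaign mean inhibition over all tested compounds plus 3 SD, cut at about 28% in these data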;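 note: 0% = plate median of test compound wells and 100% = 2 mM ZnCl2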
ALR inh: inhibitors of human sulfhydryl oxidase ALR; 290,000 tested, 3.8% active; purified ALR, DTT oxidation, H2O2 HRP-luminol luminescence; AID 485317; P55789; inhibition, % (test concentration not listed);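 active = mean replicate inhibition above about 79%, with every replicate also reaching it, limit read from the data; inconclusive = only one of the two criteria met; inactive = mean below limit and not every replicate reaching it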
Target sequence (P55789 whole entry, looked up): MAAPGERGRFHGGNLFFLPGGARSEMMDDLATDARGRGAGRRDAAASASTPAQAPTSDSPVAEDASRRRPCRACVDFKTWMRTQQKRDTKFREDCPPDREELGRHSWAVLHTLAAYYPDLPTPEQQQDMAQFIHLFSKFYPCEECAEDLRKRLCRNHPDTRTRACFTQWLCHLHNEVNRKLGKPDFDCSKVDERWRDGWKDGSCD
The depositor's hits bear a star; ? = inconclusive; / = no result given; + = active, no number. This is a sample that favours compounds with a hit; in the whole collection about 5.2% have one here.

SMILES	HCV core dimer	NS3 helicase inh	EBNA-1 inhibitor	ZTA counter	PfM18AAP inh	ALR inh
Cn1cc(/C=C/c2cc[n+](C)cc2)c2cc(Cl)ccc21	-23.0	-15.2	-21.6	-0.5	2.2	/
COc1ccc(NC2=CC(=O)CC(C)(C)C2)cc1OC	-2.6	2.6	12.7	7.6	7.0	-1.3
O=C(CCl)Nc1cn(-c2ccccc2)nc1-c1ccc(F)cc1	1.1	-10.9	-4.8	11.5	3.4	57.2
Cc1c(NC(=S)NC(=O)c2cccc3ccccc23)cccc1C(=O)O	-4.4	19.0	8.9	-1.2	-3.2	2.1
N#CCC(=O)Nc1ccc(C(=O)OCC(=O)NC(=O)Nc2ccc3c(c2)OCCO3)cc1	/	/	/	/	/	99.3*
O=C(Nc1nc(-c2ccccc2)ns1)c1cccs1	1.4	-11.8	-1.0	-4.5	-7.6	87.8*
Cc1ccc2nccc(C(=O)N3CCCC(Nc4ccc(F)cc4)C3)c2c1 (stereo not given)	-6.4	0.9	-5.0	-8.8	0.2	98.4*
COc1ccc(Nc2cc(C)nc3c(C)cccc23)cc1OC	-7.5	6.1	-13.0	-22.8	3.5	-1.6
O=C(/C=C/c1cccs1)Nc1sc2c(c1C(=O)O)CCCC2	1.3	2.1	-5.1	-7.6	9.2	88.2*
COc1cc(/C=N/NC(=O)Cc2ccccc2)cc([N+](=O)[O-])c1O	-13.1	2.8	4.4	-3.6	-1.8	6.4
COCCCNC(=O)c1cccc(OC)c1OC	1.4	-0.1	-9.1	-5.4	-9.8	-11.1
O=C(NNC1=C(C(=O)C(F)(F)F)CCC1)c1cccc(O)c1	-16.2	0.4	-2.7	-1.2	-4.3	52.5
O=C(CC(c1ccccc1)c1ccccc1)Nc1ccc(O)cc1	4.5	-6.2	-2.3	-3.8	-2.7	98.6*
COc1cccc2c1OCC(CN1CCN(Cc3ccccc3F)C(CCO)C1)=C2 (stereo not given)	0.5	8.6	+	129.9*	1.0	0.0
CCN(CC)c1ccc(CN(C(=O)c2cc(OC)c(OC)c(OC)c2)C2CCS(=O)(=O)C2)cc1 (stereo not given)	-2.0	3.0	-16.9	4.6	-1.6	93.7*
CCCN(C(=O)CCNC(=O)Cn1cnc2ccccc2c1=O)c1cccc(Cl)c1	4.8	3.0	-0.7	-5.8	1.2	-2.2
O=C(Nc1nc2ccc(F)cc2s1)C1CCCO1 (stereo not given)	-3.4	4.2	-0.6	-9.0	4.1	98.7*
COc1ccc(N2CCN(C(c3cccs3)C(C)NC(=O)C(=O)N3CCCC3)CC2)cc1 (stereo not given)	-1.0	0.9	-1.9	-2.5	22.3	97.8*
O=S(=O)(c1ccc(Oc2ccc(S(=O)(=O)N(CCO)CCO)cc2)cc1)N(CCO)CCO	9.1	-6.4	9.1	20.2	-6.6	-9.2
Nc1nc(N2CCN(c3ccc(Cl)cc3)CC2)n[nH]1	0.1	-5.7	-1.4	10.5	7.8	98.1*
Cc1nn(Cc2ccccc2)c2c1C(c1cccnc1)C(C#N)=C(N)O2 (stereo not given)	-4.4	-13.6	7.7	10.1	-12.2	94.6*
O=C(CSc1nc2ccccc2c(=O)n1-c1ccccc1)c1c[nH]c2ccccc12	-5.9	5.1	37.2*	-1.9	-3.0	-2.0
COc1cc(/C=N/NS(=O)(=O)c2ccc(Br)cc2)ccc1O	-4.7	-3.3	4.1	-11.8	4.6	99.2*
Cc1cccc(Nc2nc(-c3ccccc3)c(C(=O)Nc3cccnc3)s2)c1	-53.3	-19.0	8.2	11.3	17.0	18.3
CC1(C)SC(=S)N(/N=C/c2ccc(O)cc2)C1N(O)C(=O)Nc1ccc([N+](=O)[O-])cc1 (stereo not given)	-2.7	2.9	-7.4	3.4	7.8	80.6*
SMILES	HCV core dimer	NS3 helicase inh	EBNA-1 inhibitor	ZTA counter	PfM18AAP inh	ALR inh
COc1ccc(N2CCN(CCCNC(=O)C3CCCN(S(=O)(=O)c4cnc[nH]4)C3)CC2)cc1 (stereo not given)	1.3	-2.3	-1.0	0.5	5.9	86.8*
COCCn1c(SCC(=O)Nc2ccccc2OC)nc2ccccc2c1=O	6.4	2.0	6.8	-4.3	-1.2	-0.3
CC1CCCCC1NC(=O)COC(=O)c1ccc2c(c1)OCCO2 (stereo not given)	/	/	/	-0.1	/	0.1
CC(=O)c1ccc(NS(=O)(=O)c2ccccc2)cc1	-13.2	5.4	-6.8	-7.4	-3.1	-3.1
O=S(=O)(NCC1CCN(Cc2ccccc2)CC1)c1ccccc1C(F)(F)F	-14.1	-6.9	-6.7	-9.4	2.6	/
Cc1ccccc1CSCC(=O)Nc1c(C)n(C)n(-c2ccccc2)c1=O	-5.2	4.6	-3.4	-8.8	0.5	98.3*
CCc1ccccc1-n1c(-c2ccncc2)n[nH]c1=S	-5.0	-0.2	6.2	12.0	30.2*	17.1
COc1ccc(CNC(=O)c2cc3cccc(O)c3oc2=N)cc1	-3.1	6.2	-4.6	5.4	28.9*	-18.4
CC(C)c1ccc(NC2CCCN(C(=O)CN3CCCC3=O)C2)cc1 (stereo not given)	4.3	15.4	-10.1	-0.7	-11.8	82.3*
O=C(Nc1ccc2[nH]ncc2c1)c1ccccc1Cl	1.6	-3.4	-3.7	-3.3	-7.5	-18.4
COCCn1c(C)cc(C(=O)COC(=O)/C=C/c2ccc(OC)cc2OC)c1C	/	/	/	/	/	-3.7
COCC(CN1CCN(C2=NS(=O)(=O)c3ccccc32)CC1)OC(=O)c1ccc(OC)cc1 (stereo not given)	5.2	3.8	-1.1	-14.9	1.7	-7.6
CC(=O)C1=C(O)C(=O)N(Cc2ccccc2)C1c1cccs1 (stereo not given)	23.4	10.6	7.8	0.0	6.6	1.9
Cc1nnc(NC(=O)c2nc(S(=O)(=O)Cc3ccccc3)ncc2Cl)s1	-13.5	15.9	-4.3	-13.7	-20.9	98.6*
Cc1ccc(N2CCN(CC(O)COc3ccccc3)CC2)cc1 (stereo not given)	2.8	0.8	-2.9	-4.9	5.8	95.0*
Cc1nnc(SCC(=O)c2ccc(Cl)cc2)n(N)c1=O	-1.2	11.8	-6.6	-1.7	14.0	99.1*
CC(CCCN(C)C)C(Cc1ccccc1)c1ccccc1 (stereo not given)	-4.9	/	4.6	-4.0	/	/
CCOC(=O)c1sc(NC(=O)c2ccc(S(=O)(=O)N(C)C)cc2)nc1C	2.9	-0.2	-6.5	-7.5	-0.7	1.8
CC12CCC(=O)C=C1CCC1C2C(O)CC2(C)C1CCC2(O)C(=O)CO (stereo not given)	9.8	-11.8	8.6	16.9	0.9	-14.9
O=c1cnnc(SCc2ccc([N+](=O)[O-])cc2)[nH]1	2.4	-5.7	-7.6	-0.8	7.5	99.5*
Nc1ncc2c(n1)-c1ccoc1CC2	2.6	3.1	5.4	-19.3	9.3	89.2*
O=C1CSC(c2ccccc2[N+](=O)[O-])N1c1ccc(O)cc1 (stereo not given)	-0.7	-1.1	3.3	1.3	3.9	-16.2
COc1cccc(/C=C2/C(=O)NN(c3ccccc3)C2=O)c1	/	23.8	/	/	18.6	?
Cc1oc(-c2ccc(Cl)cc2)nc1CSCC(=O)NCCCN1CCOCC1	-1.5	-9.3	9.4	18.4	1.5	99.1*
NC(=O)c1ccc(NC(=O)COc2cccc3ccccc23)cc1	8.8	-7.3	7.4	-2.5	3.2	-3.3
